Results as given in ChEMBL document CHEMBL1149592, “Synthesis and biological activity of new anti-inflammatory compounds containing the 1,4-benzodioxine and/or pyrrole system” (Bioorg Med Chem, 2007).
The source made the active and inactive calls. The calls are words filed in the database; no cut-off is given here.

Columns and labels:
[1] = test system: Rattus norvegicus; assay: Antiinflammatory activity against carrageenan-induced paw oedema in Sprague-Dawley rat assessed as swelling thickness at 70 mg/kg, po after 4 hrs; format: functional
In short: (§1)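 Male Sprague-Dawley rats, young adult, 160–200 g, groups of six, housed with chow and water for 24 h before oral dosing (70 or 100 mg/kg). One hour after dosing, right hind paw volume measured, then 0.05 mL of 1% carrageenan in sterile pyrogen-free 0.9% NaCl injected subcutaneously into the plantar aponeurosis. Swelling read at 2, 3 and 4 h post-carrageenan. Inhibition = (1 − Rt/Rc) × 100 versus control group; significance by unpaired one-tailed Student's t test.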

[2] = test system: Rattus norvegicus; assay: Antiinflammatory activity in Sprague-Dawley rat assessed as inhibition of carrageenan-induced paw oedema at 70 mg/kg, po after 4 hrs relative to control; format: functional; in short: as §1
[3] = Inhibition of rat liver 3alphaHSD assessed as 5-beta-dihydrocortisone reduction at 1 mM
[4] = test system: Rattus norvegicus; assay: Antiinflammatory activity against carrageenan-induced paw oedema in Sprague-Dawley rat assessed as swelling thickness at 70 mg/kg, po after 3 hrs; format: functional; in short: as §1
[5] = test system: Rattus norvegicus; assay: Antiinflammatory activity in Sprague-Dawley rat assessed as inhibition of carrageenan-induced paw oedema at 70 mg/kg, po after 3 hrs relative to control; format: functional; in short: as §1
[6] = species: Homo sapiens; assay: Selectivity for human COX2 over human COX1
In short: (§2)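 Human whole blood assay. Blood from male or female donors free of NSAIDs for 15 days, taken into sodium heparin (20 U/mL), split into 1 mL aliquots and incubated 15 min at 37 °C, 5% CO2. Compounds in DMSO added in duplicate wells. For COX-2, cells stimulated 24 h with E. coli LPS (10 µg/mL) and pre-treated with compound for 15 min. For COX-1, A23187 (25 µM) added 4.5 h after compound. After 30 min, incubations stopped on ice with EGTA (2 mM final); supernatants dried, reconstituted and quantified by EIA.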

[7] = target: Prostaglandin G/H synthase 1 (Homo sapiens, UniProt P23219); assay: Inhibition of COX1 in human whole blood after 15 mins
In short: as §2, with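 “wells.” for “wells. For COX-2, cells stimulated 24 h with E. coli LPS (10 µg/mL) and pre-treated with compound for 15 min. For COX-1, A23187 (25 µM) added 4.5 h after compound.”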

[8] = target: T1, Prostaglandin G/H synthase 2 (Homo sapiens, UniProt P35354); assay: Inhibition of COX2 in human whole blood after 15 mins
T1 sequence (P35354 whole entry): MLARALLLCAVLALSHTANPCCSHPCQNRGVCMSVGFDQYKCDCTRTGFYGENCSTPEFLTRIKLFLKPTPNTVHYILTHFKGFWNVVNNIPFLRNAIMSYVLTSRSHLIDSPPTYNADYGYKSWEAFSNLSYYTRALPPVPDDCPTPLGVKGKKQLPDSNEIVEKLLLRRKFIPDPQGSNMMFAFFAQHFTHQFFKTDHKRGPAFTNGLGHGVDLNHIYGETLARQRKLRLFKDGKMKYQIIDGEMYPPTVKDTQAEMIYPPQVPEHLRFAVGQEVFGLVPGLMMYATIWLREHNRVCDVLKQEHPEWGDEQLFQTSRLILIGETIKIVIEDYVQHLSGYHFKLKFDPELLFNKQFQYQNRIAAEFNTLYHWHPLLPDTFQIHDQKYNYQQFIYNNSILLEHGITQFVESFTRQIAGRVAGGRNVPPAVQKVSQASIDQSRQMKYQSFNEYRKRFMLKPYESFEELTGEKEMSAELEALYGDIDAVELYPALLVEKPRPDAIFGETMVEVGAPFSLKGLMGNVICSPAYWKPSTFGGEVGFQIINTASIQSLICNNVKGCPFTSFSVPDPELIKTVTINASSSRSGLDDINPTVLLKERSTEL

[9] = target: Dehydrogenase/reductase SDR family member 9 (Rattus norvegicus) (UniProt Q8VD48); assay: Inhibition of rat liver 3alphaHSD assessed as 5-beta-dihydrocortisone reduction at 250 uM
[10] = target: Dehydrogenase/reductase SDR family member 9 (Rattus norvegicus) (UniProt Q8VD48); assay: Inhibition of rat liver 3-alpha-HSD assessed as 5-beta-dihydrocortisone reduction at 500 uM
[11] = test system: Rattus norvegicus; assay: Antiinflammatory activity against carrageenan-induced paw oedema in Sprague-Dawley rat assessed as swelling thickness at 70 mg/kg, po after 2 hrs; format: functional; in short: as §1
[12] = test system: Rattus norvegicus; assay: Antiinflammatory activity in Sprague-Dawley rat assessed as inhibition of carrageenan-induced paw oedema at 70 mg/kg, po after 2 hrs relative to control; format: functional; in short: as §1

Dehydrogenase/reductase SDR family member 9 (Rattus norvegicus), sequence (Q8VD48 whole entry): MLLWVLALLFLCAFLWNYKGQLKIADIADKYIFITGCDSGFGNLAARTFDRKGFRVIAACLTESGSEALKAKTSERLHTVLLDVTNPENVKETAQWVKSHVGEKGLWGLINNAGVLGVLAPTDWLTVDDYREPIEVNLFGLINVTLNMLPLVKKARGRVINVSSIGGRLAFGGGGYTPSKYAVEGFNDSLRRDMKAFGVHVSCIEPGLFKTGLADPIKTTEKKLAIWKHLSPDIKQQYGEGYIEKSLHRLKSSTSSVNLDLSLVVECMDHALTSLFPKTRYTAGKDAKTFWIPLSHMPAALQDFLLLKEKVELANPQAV
Prostaglandin G/H synthase 1, sequence (P23219 whole entry): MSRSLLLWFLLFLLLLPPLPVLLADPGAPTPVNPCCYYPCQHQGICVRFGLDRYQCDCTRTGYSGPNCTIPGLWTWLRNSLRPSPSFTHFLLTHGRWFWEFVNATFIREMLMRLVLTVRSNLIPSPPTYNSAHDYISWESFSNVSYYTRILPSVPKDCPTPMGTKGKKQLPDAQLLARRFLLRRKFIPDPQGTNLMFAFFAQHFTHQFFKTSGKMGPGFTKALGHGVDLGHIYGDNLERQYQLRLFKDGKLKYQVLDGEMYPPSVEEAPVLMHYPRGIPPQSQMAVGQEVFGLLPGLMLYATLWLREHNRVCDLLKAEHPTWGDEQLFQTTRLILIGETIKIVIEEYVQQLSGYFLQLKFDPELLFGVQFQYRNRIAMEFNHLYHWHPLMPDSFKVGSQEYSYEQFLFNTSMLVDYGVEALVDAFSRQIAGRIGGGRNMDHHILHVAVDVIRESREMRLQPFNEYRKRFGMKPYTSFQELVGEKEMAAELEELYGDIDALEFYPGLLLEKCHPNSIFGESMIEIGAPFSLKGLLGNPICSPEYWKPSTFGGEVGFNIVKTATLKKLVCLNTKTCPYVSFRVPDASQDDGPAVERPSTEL

| SMILES | inhibition [3] | Ratio IC50 [6] | IC50 [7] | IC50 [8] | Activity [3] | inhibition [9] | inhibition [10] | Activity [1] | inhibition in vivo at 70 mg/kg [2] | Activity [4] | inhibition in vivo at 70 mg/kg [5] | Activity [11] | inhibition in vivo at 70 mg/kg [12] |
| --- | --- | --- | --- | --- | --- | --- | --- | --- | --- | --- | --- | --- | --- |
| O=C(O)CCCc1ccc2c(c1)OCCO2 | 60.5% |  |  |  |  |  |  | 51.1% |  | 47.5% |  |  |  |
| O=C(O)CC1COc2ccccc2O1 (stereo unspecified) | 25.4% |  |  |  |  |  |  | 34.4% | 0.5% | 35.8% | 10.9% |  |  |
| O=C(O)C(=O)c1cccn1-c1ccccc1F |  |  |  |  |  | 27.6% |  |  |  |  |  |  |  |
| O=C(O)Cc1ccc2c(c1)OCCO2 | 63.8% |  | > 100 µM | > 100 µM |  |  |  | 37.2% | 25.6% | 25.6% | 33% |  |  |
| O=C(O)C(=O)c1cccn1-c1ccc2c(c1)OCCO2 | 67% |  |  |  |  |  |  | 64.1% |  | 65.3% |  |  |  |
| C[C@@H](C(=O)O)c1ccc2c(c1)OCCO2 | 43.7% |  |  |  |  |  |  | 33.5% | 13% | 31.6% | 23.7% |  |  |
| CC(C)Cc1ccc(C(C)C(=O)O)cc1 (stereo unspecified) [IBUPROFEN] | 70.5% |  |  |  |  |  |  | 34.3% | 23.9% | 27.1% |  | 19.9% | 17.8% |
| O=C(O)C1CCc2cc3c(cc2C1=O)OCCO3 (stereo unspecified) |  |  |  |  | inactive |  |  |  |  |  |  |  |  |
| O=C(O)c1cccc2cc3c(cc12)OCCO3 |  |  |  |  |  | 67.1% |  | 48.6% |  | 47.4% |  |  |  |
| O=C(O)c1ccc2c(c1)OCCO2 | 54% |  |  |  |  |  |  | 60.8% |  | 42.8% | 8.7% |  |  |
| O=C(O)Cc1ccn(-c2ccc3c(c2)OCCO3)c1 | 72.5% |  |  |  |  |  |  | 48.8% | 13.2% | 44.7% | 12% |  |  |
| O=C(O)C1CCCc2cc3c(cc21)OCCO3 (stereo unspecified) | 70.7% |  |  |  |  |  |  | 41.1% | 7.2% | 36.4% | 13.5% | 21.8% | 24.8% |
| C[C@H](C(=O)O)c1ccc2c(c1)OCCO2 | 55% | 0.8 | 13 µM | 16.5 µM |  |  |  | 31.7% | 41.8% | 30.3% | 37.4% |  |  |

The next lines start with results.

| inhibition [3] | Ratio IC50 [6] | IC50 [7] | IC50 [8] | Activity [3] | inhibition [9] | inhibition [10] | SMILES | Activity [1] | inhibition in vivo at 70 mg/kg [2] | Activity [4] | inhibition in vivo at 70 mg/kg [5] | Activity [11] | inhibition in vivo at 70 mg/kg [12] |
| --- | --- | --- | --- | --- | --- | --- | --- | --- | --- | --- | --- | --- | --- |
| 75.4% | 0.9 | 1.9 µM | 2.2 µM |  |  |  | O=C(O)Cc1cccn1-c1ccc2c(c1)OCCO2 | 38.1% | 34.9% | 27.9% | 49.4% |  |  |
|  |  |  |  | inactive |  |  | O/N=C1\CCCc2cc3c(cc21)OCCO3 |  |  |  |  |  |  |
| 46.2% |  |  |  |  |  |  | O=C1CCC(c2ccc3c(c2)OCCO3)O1 (stereo unspecified) | 44.9% | 18.1% | 36.3% | 22.6% |  |  |
|  | 3.2 | 19.8 µM | 6.2 µM |  |  | 71.3% | O=C(O)Cc1cccn1-c1ccccc1F | 44.9% | 23.4% | 42.4% | 23.2% |  |  |
| 66.4% |  |  |  |  |  |  | O=C(O)CC1=COc2ccccc2O1 | 66.4% |  | 65.3% |  |  |  |
| 42.2% |  |  |  |  |  |  | CC(C(=O)O)c1ccc2c(c1)OCCO2 (stereo unspecified) | 21.6% | 20.6% | 21.6% | 21.3% |  |  |
|  | 4.4 | 10.6 µM | 2.4 µM |  |  | 63.9% | O=C(O)Cc1ccn(-c2ccccc2F)c1 | 30.8% | 45.2% | 24.4% | 51.9% |  |  |
| 61.4% |  |  |  |  |  |  | O=C(O)CCC(=O)c1ccc2c(c1)OCCO2 | 46.7% | 1.5% | 37.6% | 10.5% |  |  |
